# In the library only some 3.7% were active in any assay of this set; here they are far more common.
# CFTR F508del cor = CFTR F508del correction in bronchial cells | CFBE cells, YFP halide quenching; stimulated with forskolin plus potentiator P3; % fluorescence drop versus neutral controls | activity (quench increase), % at 7.58 µM | 0.36% of 350,000 active | AID 720511;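 active means mean added fluorescence quench of at least 8% versus neutral control, with both replicates also reaching 8%; inconclusive means only one of the mean or replicate conditions met; inactive means mean below 8% and not both replicates reaching 8%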;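 further: cells transiently co-express mutant CFTR-F508del with the halide-sensitive YFP; corrector assay measuring rescue of mutant channel to the surface after 24 h compound exposure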
# E-sel inducer = induces E-selectin expression in human endothelial cells. P16581. 0.37% of 260,000 active. activation, % at 7.58 µM. HUVEC E-selectin immunofluorescence imaging; normalized: neutral wells 0, TNF-alpha wells 100;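 active means mean E-selectin-positive cell signal at least 10% of the positive control, reached in at least 60% of replicates, without over 20% cell loss; inconclusive means no rule given, readout overlaps actives, possibly toxicity-flagged; inactive means the rest, including those meeting only one limit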
#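 Assay system: HUVEC primary endothelial cells. Input: 3,000 HUVEC seeded per well. Doses: one compound dose added by pin transfer. Read-out basis: % PE-positive cells. Benchmarks: TNF-alpha high, DMSO low. Detection: immunofluorescence imaging. Buffer or medium: EGM-2, gelatin.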
# DENV2 CPE rescue = protects cells from dengue virus 2 cytopathic effect | DENV2-infected cells, cytopathic effect rescue, plate reader | CPE inhibition, % at 9.99 µM | 1.7% of 350,000 active; in the data active means CPE inhibition above about 20%, passing the limit was not always enough; inconclusive means no clear call, values can overlap the other calls; tested in BHK-21 cells;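 further: 0% = median of neutral control wells and 100% = median of positive control wells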
# ERAP1 HTS inh = blocks human ERAP1 aminopeptidase activity; Q9NZ08; recombinant ERAP1, Leu-AMC fluorescence, 60 min; inhibition, % at 10.7 µM; 0.15% of 340,000 active;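 active means mean replicate inhibition of at least 30%, or all replicates individually reaching that 30% level; inactive means mean below 30% and not every replicate reaching it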;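 further: 0% = neutral control wells and 100% = L-leucinethiol positive control wells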
# FGF22 binding = FGF22 (human) thermal shift binding; activity (Tm shift, normalised), % at 9.99 µM; 1.5% of 340,000 active; AID 651658; recombinant FGF22 thermal shift, SYPRO orange fluorescence; percent of sucrose octasulfate shift, DMSO zero;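 active means mean Tm shift, scaled 0 neutral to 100 positive control, at about 1.3% or above, every replicate too, limit read from the data; inconclusive means no clear call, values can overlap the other calls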
# Target sequence (Q9HCT0 whole entry, looked up): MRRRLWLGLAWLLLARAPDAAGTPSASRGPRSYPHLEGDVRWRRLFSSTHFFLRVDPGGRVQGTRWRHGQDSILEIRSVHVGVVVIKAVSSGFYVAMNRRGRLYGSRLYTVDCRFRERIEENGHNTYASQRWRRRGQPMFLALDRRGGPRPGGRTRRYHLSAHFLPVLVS
# An asterisk follows results filed as active; u = inconclusive; x = not tested or not shown; ! = a repeat was not active.
SMILES,CFTR F508del cor,E-sel inducer,DENV2 CPE rescue,ERAP1 HTS inh,FGF22 binding
Cc1cccn2c(=O)c(C=O)c(N3CCN(c4ccccc4)CC3)nc12,-1.5,x,-7.8,3.6,43.1*
C/C(=N/NS(=O)(=O)c1cccc([N+](=O)[O-])c1)c1ccncc1,0.5,28.0*,-2.7,-2.9,0.1
CN(C)c1ccc2c(c1)[C@@H]1C[C@@H](CC(=O)O)O[C@@H](CO)[C@@H]1O2,-2.8,0.0,0.2,3.6,-0.4
CO[C@@H]1CN(C)C(=O)c2ccc(NC(=O)Nc3ccc4c(c3)OCO4)cc2OC[C@@H](C)N(C(C)=O)C[C@H]1C,0.6,-0.2,8.8,-0.7,-0.6
C[C@H]1CN([C@@H](C)CO)C(=O)c2cc(NS(C)(=O)=O)ccc2O[C@@H]1CN(C)Cc1ccc(C(F)(F)F)cc1,2.1,-2.5,10.7,-0.4,0.7
c1cc(-c2ccc(C3[C@H]4CNC[C@@H]3N4CC3CCCCC3)cc2)ccn1 (stereo partly specified),1.7,0.0,45.9*!,-6.0,0.1
CC(C)CC#Cc1ccc([C@@H]2[C@H]3CN(C(=O)Nc4ccccc4)CCCCN3[C@H]2CO)cc1,2.6,-0.3,33.1*,-1.5,-0.7
CCOc1ccccc1CNC(c1ccccc1)c1ccccc1,0.6,-0.2,11.4,4.0,0.0
CCCCC[C@H]1CN(CCCC)C(=O)[C@@H]1CC(=O)NCc1ccc(OC)cc1,3.2,x,u,3.5,-0.1
O=C(C[C@H]1C[C@H]2c3cc(NC(=O)Cc4ccncc4)ccc3O[C@H]2[C@H](CO)O1)NCCc1ccccc1,1.1,0.0,14.8,0.0,0.0
CC(C)CC#Cc1ccc2c(c1)O[C@@H](CN(C)C(=O)c1ccccc1F)[C@H](C)CN([C@@H](C)CO)S2(=O)=O,-0.3,-0.4,39.4*,0.5,-0.6
C[C@H](CO)N1C[C@H](C)[C@H](CN(C)C(=O)Nc2ccccc2)Oc2c(NS(=O)(=O)c3cccs3)cccc2C1=O,-3.5,50.1*,x,x,x
O=C(NCC[C@H]1CC[C@H](NC(=O)C2CCCCC2)[C@@H](CO)O1)c1cnccn1,-2.7,0.2,-11.0,-0.7,-0.1
O=C1CC2c3ccccc3C1C1C(=O)N(CCc3ccccc3)C(=O)C21 (stereo unspecified),-0.8,-0.1,-2.2,-0.7,43.2*
CCS(=O)(=O)Nc1cccc(C2=NN(S(C)(=O)=O)C(c3ccccc3)C2)c1 (stereo unspecified),-3.0,x,12.5,0.7,43.2*
C[C@H](CO)N1C[C@H](C)[C@H](CN(C)C(=O)c2cccc(F)c2)Oc2cc(C#CC3CC3)ccc2S1(=O)=O,-1.2,-0.1,-0.8,-1.7,-0.5
C[C@H](CO)N1C[C@H](C)[C@@H](CN(C)Cc2ccc(C(=O)O)cc2)OCCCC[C@H](C)Oc2ccc(NC(=O)C3CCCCC3)cc2C1=O,-1.7,-0.2,11.6,-3.4,0.2
C[C@@H]1CN([C@H](C)CO)C(=O)c2cc(NC(=O)C3CCCCC3)ccc2O[C@@H](C)CCCCO[C@H]1CN(C)S(=O)(=O)c1ccc(Cl)cc1,-1.2,0.1,3.3,1.4,x
CO[C@H]1CN(C)C(=O)c2ccc(NC(C)=O)cc2OC[C@H](C)N(CCc2ccccc2)C[C@@H]1C,-0.5,0.0,-4.3,-0.4,0.0
CCCC[C@@H]1C=C(C(=O)O)[C@H](c2ccc(Cl)cc2)N1S(=O)(=O)c1ccc(C)cc1,-0.3,0.8,-11.9,1.1,0.6
CC(=O)C1=C(c2ccccc2)NC(=O)NC1c1ccccc1 (stereo unspecified),1.9,x,2.2,3.6,-0.1
CCN1CCN(CCCNC(=O)CCc2nc(-c3ccc(OC)cc3)no2)CC1,-0.9,-0.2,u,-3.2,43.2*
Cc1cccc(NS(=O)(=O)c2ccc(-c3ccc(=O)[nH]n3)o2)c1,-2.4,x,-0.1,1.1,-0.2
O=C(O)c1ccc(C=NNC(=O)c2ccccc2NS(=O)(=O)c2cccs2)cc1,0.9,x,-4.3,-1.9,x
O=C(NCCc1ccc(Cl)cc1)c1ccc2nc[nH]c2c1,-0.5,x,-2.6,5.7,43.1*
SMILES,CFTR F508del cor,E-sel inducer,DENV2 CPE rescue,ERAP1 HTS inh,FGF22 binding
O=C(N/N=C/c1cccc(C(F)(F)F)c1)c1ccc(O)cc1,0.1,x,3.1,0.3,0.0
CC1CN(S(=O)(=O)c2ccc(C(=O)Nc3nc(-c4cc5ccccc5o4)cs3)cc2)CC(C)O1 (stereo unspecified),7.8,x,-0.4,-1.7,43.9*
O=C(C[C@H]1CC[C@H]2[C@@H](COC[C@H](O)CN2Cc2ccncc2)O1)NCc1ccccc1Cl,-1.4,0.0,-5.3,-2.6,-0.1
CC12CN3CC(C)(CN(C1)C3c1ccc([N+](=O)[O-])o1)C2=O (stereo unspecified),1.5,x,14.6,-4.5,43.6*
Cc1cccc(NC(=O)Cc2ccc(NC3=NC4CS(=O)(=O)CC4S3)cc2)c1 (stereo unspecified),-5.0,5.2,-1.9,1.4,0.2
COc1ccc(/C=C2\C(=O)NCC(=O)N2C)cc1,-2.2,x,11.6,86.2*,0.0
C[C@@H]1CCCCO[C@@H](CN(C)C(=O)Nc2ccc(C(F)(F)F)cc2)[C@H](C)CN([C@@H](C)CO)C(=O)c2cc(NS(C)(=O)=O)ccc2O1,3.2,0.4,-7.7,-1.5,-1.1
CN(C(=O)CCc1nnc(CCCCc2ccccc2)o1)C1CC(C)(C)NC(C)(C)C1,-0.8,x,-3.9,-1.9,0.0
CCOC1=C/C(=C/c2c(N)n3nc(S(=O)(=O)CC)sc3nc2=O)C=CC1=O,9.9*,7.2,-0.9,6.5,x
O=C(C[C@H]1CC[C@H]2[C@@H](COC[C@@H](O)CN2Cc2ccc(Oc3ccccc3)cc2)O1)N1CCCCC1,-1.2,0.0,23.8*,2.7,-0.3
C#CCOCCOCCOCCNc1nc(N2CCN(C(=O)[C@H]([C@@H](C)CC)n3cc(CCC(=O)O)nn3)CC2)nc(N2CCN(C(=O)[C@H](CCCCN)n3cc(CCCC)nn3)CC2)n1,9.2*,0.1,u,0.3,-0.1
C[C@@H]1CN([C@H](C)CO)C(=O)Cc2cc(NC(=O)Nc3ccc(F)cc3)ccc2O[C@@H]1CN(C)CC1CC1,-0.9,x,7.8,1.3,0.2
C[C@H]1CN([C@@H](C)CO)S(=O)(=O)c2ccc(C#Cc3ccccc3)cc2O[C@@H]1CN(C)C(=O)c1ccccn1,0.2,0.0,8.2,0.8,-0.3
Cc1ccccc1-c1cnc2c(c1)C(=O)N([C@H](C)CO)C[C@H](C)[C@H](CN(C)Cc1ccncc1)O2,2.7,-5.4,6.8,6.7,0.1
C[C@@H]1CN([C@H](C)CO)C(=O)Cc2cc(NC(=O)Nc3ccc(C(F)(F)F)cc3)ccc2O[C@@H]1CN(C)S(=O)(=O)c1cn(C)cn1,-0.7,0.3,-0.6,0.1,-0.6
O=C(Nc1cccc(F)c1)N1CC(=O)N2[C@@H](CO)[C@@H](c3ccc(-c4ccc(F)cc4)cc3)[C@@H]2C1,-0.7,-0.4,-5.8,1.8,x

# Source: PubChem BioAssay
